Active and inactive are the calls of the source. No cut-off for these calls is given here.
Assays:
[1] = Antiplatelet activity against collagen EPI-induced human platelet aggregation assessed as closure time at 1.25 x 10^-4M; type: functional
Procedure, shortened: (§1)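 Compound solution added to citrated human whole blood (125 µL into 1875 µL) to the final concentration stated, then run on a PFA-100 in collagen/ADP and collagen/epinephrine cartridges. Closure time is the time until platelets occlude the membrane aperture, in seconds. Mean ± SEM of three independent experiments.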

[2] = biological target: Coagulation factor X (Homo sapiens) (UniProt P00742); assay: Inhibition of human factor 10a assessed as 125 x 10^-6M chromogenic TH substrate hydrolysis at 0.5 x 10^-3M
Coagulation factor X (Homo sapiens), sequence (P00742 41-179 limits assumed): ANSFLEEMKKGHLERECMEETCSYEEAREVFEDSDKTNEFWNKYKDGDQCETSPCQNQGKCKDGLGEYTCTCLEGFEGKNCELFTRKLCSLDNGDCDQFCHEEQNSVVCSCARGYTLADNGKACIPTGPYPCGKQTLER
Coagulation factor X (Homo sapiens), sequence (P00742 235-488 limits assumed): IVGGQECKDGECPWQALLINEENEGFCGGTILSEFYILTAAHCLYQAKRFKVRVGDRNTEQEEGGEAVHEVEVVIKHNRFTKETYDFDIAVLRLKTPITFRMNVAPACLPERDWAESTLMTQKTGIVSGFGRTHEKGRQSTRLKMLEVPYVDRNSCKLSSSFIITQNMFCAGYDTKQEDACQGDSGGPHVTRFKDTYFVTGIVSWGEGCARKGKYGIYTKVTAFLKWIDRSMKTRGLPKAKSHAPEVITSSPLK
Procedure, shortened: (§2)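 Direct FXa test, with buffer in place of ATIII: compound in water in 50 mM Tris/HCl pH 8.3, 227 mM NaCl, 0.1% BSA, 10 min at 37 °C. Human FXa (0.5 U/mL final) added for 10 min, then CBS 31.39 (25 or 125 × 10^-6 M). Read at 405 nm every 12 s for 20 min. Percent inhibition from initial slope against water control, Michaelis-Menten fit.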

[3] = biological target: Coagulation factor X (Homo sapiens) (UniProt P00742); assay: Inhibition of human factor 10a assessed as 25 x 10^-6M chromogenic TH substrate hydrolysis at 1 x 10^-3M; procedure, shortened: as §2
Blood [4] = assay: Anticoagulant activity in human whole blood assessed as clotting time at 1.25 x 10^-4M by thromboelastography in presence of extrinsic activators; type: functional
Procedure, shortened: (§3)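 Citrated whole blood from healthy donors (1:9 citrate), run within 5 h on a ROTEM analyzer. Compound in saline diluted 1:16 into blood to the final concentration stated; saline control. Intrinsic (InTEM) or extrinsic (ExTEM) activator added. Clot monitored at 37 °C in an oscillating cup-and-pin system for up to 60 min, giving R, K, angle and MA.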

[5] = biological target: Coagulation factor X (Homo sapiens) (UniProt P00742); assay: Inhibition of human factor 10a assessed as 125 x 10^-6M chromogenic TH substrate hydrolysis at 1 x 10^-3M; procedure, shortened: as §2
[6] = biological target: Coagulation factor X (Homo sapiens) (UniProt P00742); assay: Inhibition of human factor 10a assessed as 125 x 10^-6M chromogenic TH substrate hydrolysis at 2 x 10^-3M; procedure, shortened: as §2
Mus musculus [7] = assay: Hepatotoxicity in mouse liver assessed as change in plasma GOT/GPT level at 150 umol/kg, ip; type: toxicity, organism-based; conditions: in vivo
Procedure, shortened: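 Male CD1 mice (30-35 g), compound in saline ip at 150 µmol/kg. Portal vein citrated blood taken at 30, 60 and 120 min. GOT and GPT (U/L) measured in platelet-poor plasma on an automated chemistry analyzer. Four independent experiments, mean ± SEM.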

[8] = Antiplatelet activity against collagen ADP-induced human platelet aggregation assessed as closure time at 1.25 x 10^-4M; type: functional; procedure, shortened: as §1
Mus musculus [9] = assay: Anticoagulant activity in mouse assessed as increase in activated partial prothrombin time at 150 umol/kg, ip relative to control; type: functional
Procedure, shortened: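 Adult male CD1 mice (30-35 g) given compound in saline ip at 150 µmol/kg, fasted on the day. Citrated portal vein blood taken at 30, 60 and 120 min. APTT measured in platelet-poor plasma. Expressed as ratio to saline-treated mice, mean ± SEM of three experiments.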

Blood [10] = assay: Anticoagulant activity in human whole blood assessed as alpha angle at 1.25 x 10^-4M by thromboelastography in presence of extrinsic activators; type: functional; procedure, shortened: as §3
[11] = Anticoagulant activity in human plasma assessed as concentration required to double thrombin time; type: functional
Procedure, shortened: (§4)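 Citrated pooled normal human plasma mixed 1:1 with compound in water (final 5 × 10-3 to 0.05 × 10^-3 M) and held 2 min at 37 °C. APTT: reagent added, 6 min at 37 °C, then 25 mmol/L CaCl2. PT: prewarmed PT reagent. TT: prewarmed thrombin (100 U/mL). Clotting read on a coagulometer, duplicate, three days (n = 6). Doubling concentration taken from linear regression of each concentration-response curve.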

[12] = biological target: T1, Coagulation factor X/antithrombin III (Homo sapiens) (UniProt P01008+P00742); assay: Inhibition of human antithrombin 3/factor 10a assessed as 125 x 10^-6M CBS31.39 substrate hydrolysis at 1 x 10^-3M; type: protein-complex assay
[13] = biological target: T1, Coagulation factor X/antithrombin III (Homo sapiens); assay: Inhibition of human antithrombin 3/factor 10a assessed as 25 x 10^-6M CBS31.39 substrate hydrolysis at 0.5 x 10^-3M; type: protein-complex assay
[14] = biological target: Prothrombin (Homo sapiens) (UniProt P00734); assay: Inhibition of human thrombin
Procedure, shortened: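 Direct thrombin assay without ATIII: compound in water in 50 mM Tris/HCl pH 8.3, 227 mM NaCl, 0.1% BSA, 10 min at 37 °C. Human thrombin (0.06 U/mL final) added for 10 min, then Chromozym TH (178 × 10^-6 M). Read at 405 nm every 12 s for 20 min. Percent inhibition from initial slope against water control. Duplicates on ≥3 days.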

[15] = biological target: T1, Coagulation factor X/antithrombin III (Homo sapiens); assay: Inhibition of human antithrombin 3/factor 10a assessed as 25 x 10^-6M CBS31.39 substrate hydrolysis at 2 x 10^-3M; type: protein-complex assay
[16] = biological target: T1, Coagulation factor X/antithrombin III (Homo sapiens); assay: Inhibition of human antithrombin 3/factor 10a assessed as 25 x 10^-6M CBS31.39 substrate hydrolysis at 1 x 10^-3M; type: protein-complex assay
[17] = biological target: Coagulation factor X (Homo sapiens) (UniProt P00742); assay: Inhibition of human factor 10a assessed as 25 x 10^-6M chromogenic TH substrate hydrolysis at 2 x 10^-3M; procedure, shortened: as §2
[18] = biological target: T1, Coagulation factor X/antithrombin III (Homo sapiens); assay: Inhibition of human antithrombin 3/factor 10a assessed as 125 x 10^-6M CBS31.39 substrate hydrolysis at 0.5 x 10^-3M; type: protein-complex assay
Blood [19] = assay: Anticoagulant activity in human whole blood assessed as clotting time at 1.25 x 10^-4M by thromboelastography in presence of intrinsic activators; type: functional; procedure, shortened: as §3
Blood [20] = assay: Anticoagulant activity in human whole blood assessed as maximum amplitude at 1.25 x 10^-4M by thromboelastography in presence of extrinsic activators; type: functional; procedure, shortened: as §3
[21] = biological target: Coagulation factor X (Homo sapiens) (UniProt P00742); assay: Inhibition of human factor 10a assessed as 25 x 10^-6M chromogenic TH substrate hydrolysis at 0.5 x 10^-3M; procedure, shortened: as §2
[22] = Anticoagulant activity in human plasma assessed as concentration required to double prothrombin time; type: functional; procedure, shortened: as §4
Blood [23] = assay: Anticoagulant activity in human whole blood assessed as clotting formation time at 1.25 x 10^-4M by thromboelastography in presence of intrinsic activators; type: functional; procedure, shortened: as §3
Blood [24] = assay: Anticoagulant activity in human whole blood assessed as clotting formation time at 1.25 x 10^-4M by thromboelastography in presence of extrinsic activators; type: functional; procedure, shortened: as §3
[25] = biological target: T1, Coagulation factor X/antithrombin III (Homo sapiens); assay: Inhibition of human antithrombin 3/factor 10a assessed as 125 x 10^-6M CBS31.39 substrate hydrolysis at 2 x 10^-3M; type: protein-complex assay
[26] = Anticoagulant activity in human plasma assessed as concentration required to double activated partial prothrombin time; type: functional; procedure, shortened: as §4
[27] = Stability of the compound in human plasma assessed as compound remaining after 3 hrs; type: ADME, cell-free; conditions: read-out: Activity
Procedure, shortened: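 Compound at 25 µM final in human plasma diluted 1:1 with PBS pH 7.4, shaken at 37 °C for 180 min. Time-zero and 180-min samples quenched with TBA buffer and cold acetonitrile, then centrifuged. Supernatant dried, redissolved and analysed by HPLC. Three independent samples per time point.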

Blood [28] = assay: Anticoagulant activity in human whole blood assessed as maximum amplitude at 1.25 x 10^-4M by thromboelastography in presence of intrinsic activators; type: functional; procedure, shortened: as §3
Blood [29] = assay: Anticoagulant activity in human whole blood assessed as alpha angle at 1.25 x 10^-4M by thromboelastography in presence of intrinsic activators; type: functional; procedure, shortened: as §3

inhibition [2]: 22.4% | inhibition [3]: 30.9% | inhibition [5]: 32% | inhibition [6]: 42.7% | inhibition [12]: 20.7% | inhibition [13]: 29.3% | inhibition [14]: inactive | inhibition [15]: 31.4% | inhibition [16]: 30.5% | inhibition [17]: 40% | inhibition [18]: inactive | inhibition [21]: inactive | inhibition [25]: 33.1% | remaining at 3 h [27]: 95%
Structure (SMILES): C[C@H]1O[C@@H](OC[C@@H]2O[C@H](Oc3c(-c4ccc(OS(=O)(=O)O)c(OS(=O)(=O)O)c4)oc4cc(OS(=O)(=O)O)cc(OS(=O)(=O)O)c4c3=O)[C@@H](OS(=O)(=O)O)[C@H](OS(=O)(=O)O)[C@H]2OS(=O)(=O)O)[C@@H](OS(=O)(=O)O)[C@@H](OS(=O)(=O)O)[C@@H]1OS(=O)(=O)O
Time [1]: 244 s | Time (Blood [4]): 120 s | Activity (Mus musculus [7]): Non-toxic | Time [8]: 189 s | fold change (FC) (Mus musculus [9]): 1.5 | Activity (Blood [10]): 51 degree | Activity [11]: 877 µM | Time (Blood [19]): 261 s | Activity (Blood [20]): 46 mm | 2PT [22]: 649 µM | Time (Blood [23]): 176 s | Time (Blood [24]): 257 s | 2aPTT [26]: 66 µM | Activity (Blood [28]): 48 mm | Activity (Blood [29]): 61 degree

Source: ChEMBL document CHEMBL1649091, “Flavonoids with an oligopolysulfated moiety: a new class of anticoagulant agents” (J Med Chem, 2011)
